Results published in ChEMBL document CHEMBL1157467, “Discovery of nonsteroidal 17beta-hydroxysteroid dehydrogenase 1 inhibitors by pharmacophore-based screening of virtual compound libraries” (J Med Chem, 2008).
Active and inactive are the calls of the source. The calls are words filed in the database; no cut-off is given here.

Assays:
[1] = molecular target: T1, 17-beta-hydroxysteroid dehydrogenase type 3 (Homo sapiens) (UniProt P37058); assay: Inhibition of human recombinant 17beta-HSD3 expressed in intact HEK293 cells assessed as conversion of androstenedione to testosterone at 20 uM; format: cell-based; parameters: scale not given: the % may be the effect or the level left
T1 sequence (whole entry): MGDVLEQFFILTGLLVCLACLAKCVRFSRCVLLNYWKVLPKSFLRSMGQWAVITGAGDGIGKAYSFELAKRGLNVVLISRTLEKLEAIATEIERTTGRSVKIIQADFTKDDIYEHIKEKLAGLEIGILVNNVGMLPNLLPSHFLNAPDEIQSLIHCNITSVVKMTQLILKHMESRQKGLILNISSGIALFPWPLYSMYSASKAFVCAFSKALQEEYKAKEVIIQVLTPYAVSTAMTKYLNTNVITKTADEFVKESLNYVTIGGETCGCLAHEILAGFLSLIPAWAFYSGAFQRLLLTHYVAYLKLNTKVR
How it was run: (§1)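 17β-HSD3 or 17β-HSD5 was transiently expressed in HEK-293 cells. Conversion of androstenedione to testosterone was measured in intact cells without added cofactor. Compounds were tested at 20 µM, with final DMSO ≤0.1%. Values are mean ± SD from three independent experiments.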

[2] = molecular target: T2, 17-beta-hydroxysteroid dehydrogenase type 1 (Homo sapiens) (UniProt P14061); assay: Inhibition of human recombinant 17beta-HSD1 expressed in HEK293 cell lysate assessed as conversion of radiolabeled estrone to estradiol at 20 uM; format: cell-free; parameters: scale not given: the % may be the effect or the level left
T2 sequence (whole entry): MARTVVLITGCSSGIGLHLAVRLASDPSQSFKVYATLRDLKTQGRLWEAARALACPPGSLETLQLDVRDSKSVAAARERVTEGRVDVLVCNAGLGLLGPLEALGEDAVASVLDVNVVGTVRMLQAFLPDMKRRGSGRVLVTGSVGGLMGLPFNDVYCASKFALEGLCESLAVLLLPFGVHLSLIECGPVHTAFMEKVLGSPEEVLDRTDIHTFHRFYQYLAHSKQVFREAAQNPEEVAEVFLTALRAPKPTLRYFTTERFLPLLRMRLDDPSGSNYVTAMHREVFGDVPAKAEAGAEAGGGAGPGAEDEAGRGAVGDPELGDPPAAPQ
How it was run: (§2)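 HEK-293 cells transiently transfected with human 17β-HSD1 by calcium phosphate were harvested 48 h later, and the pellets were frozen at -70 °C. Pellets were resuspended in 50 mM potassium phosphate, 20% glycerol and 1 mM EDTA. Conversion of 200 nM radiolabeled estrone to estradiol was measured immediately with 500 µM NADPH. […] DMSO was ≤0.1%. Values are mean ± SD from three independent experiments.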

[3] = molecular target: T3, 17-beta-hydroxysteroid dehydrogenase type 1 (Homo sapiens, UniProt P14061); assay: Inhibition of human recombinant 17beta-HSD1 expressed in HEK293 cell lysate assessed as conversion of radiolabeled estrone to estradiol; format: cell-free; how it was run: as §2
T3 sequence (P14061 whole entry): T2 sequence (whole entry)

[4] = molecular target: T4, Aldo-keto reductase family 1 member C3 (Homo sapiens) (UniProt P42330); assay: Inhibition of human recombinant 17beta-HSD5 expressed in intact HEK293 cells assessed as conversion of androstenedione to testosterone at 20 uM after 24 hrs; format: cell-based; parameters: scale not given: the % may be the effect or the level left; how it was run: as §1
T4 sequence (whole entry): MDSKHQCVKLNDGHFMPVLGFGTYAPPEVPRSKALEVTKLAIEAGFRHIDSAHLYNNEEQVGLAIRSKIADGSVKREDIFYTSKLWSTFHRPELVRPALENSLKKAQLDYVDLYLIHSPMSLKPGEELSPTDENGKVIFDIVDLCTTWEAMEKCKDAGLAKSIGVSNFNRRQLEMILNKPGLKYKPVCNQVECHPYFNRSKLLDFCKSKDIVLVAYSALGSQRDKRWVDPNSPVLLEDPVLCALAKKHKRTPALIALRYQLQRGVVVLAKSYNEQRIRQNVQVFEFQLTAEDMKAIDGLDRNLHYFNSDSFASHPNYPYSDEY

[5] = molecular target: T5, 17-beta-hydroxysteroid dehydrogenase type 2 (Homo sapiens) (UniProt P37059); assay: Inhibition of human recombinant 17beta-HSD2 expressed in HEK293 cell lysate assessed as conversion of radiolabeled estrone to estradiol at 20 uM; format: cell-free; parameters: scale not given: the % may be the effect or the level left
T5 sequence (whole entry): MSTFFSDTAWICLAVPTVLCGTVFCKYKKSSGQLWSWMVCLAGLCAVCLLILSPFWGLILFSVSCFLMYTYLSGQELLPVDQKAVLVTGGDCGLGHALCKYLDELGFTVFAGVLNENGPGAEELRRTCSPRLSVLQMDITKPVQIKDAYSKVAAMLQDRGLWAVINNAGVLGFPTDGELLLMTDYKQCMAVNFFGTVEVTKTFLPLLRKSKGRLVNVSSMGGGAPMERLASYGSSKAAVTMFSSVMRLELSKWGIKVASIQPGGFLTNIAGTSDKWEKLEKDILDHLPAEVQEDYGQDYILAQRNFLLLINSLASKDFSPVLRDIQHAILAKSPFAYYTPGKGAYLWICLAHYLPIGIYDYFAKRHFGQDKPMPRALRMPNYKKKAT

[6] = molecular target: T6, 11-beta-hydroxysteroid dehydrogenase 1 (Homo sapiens, UniProt P28845); assay: Inhibition of human recombinant 11beta-HSD1 expressed in HEK293 cell lysate assessed as conversion of radiolabeled estrone to estradiol at 20 uM; format: cell-free; parameters: scale not given: the % may be the effect or the level left
Target sequence in this assay (P28845 whole entry, looked up): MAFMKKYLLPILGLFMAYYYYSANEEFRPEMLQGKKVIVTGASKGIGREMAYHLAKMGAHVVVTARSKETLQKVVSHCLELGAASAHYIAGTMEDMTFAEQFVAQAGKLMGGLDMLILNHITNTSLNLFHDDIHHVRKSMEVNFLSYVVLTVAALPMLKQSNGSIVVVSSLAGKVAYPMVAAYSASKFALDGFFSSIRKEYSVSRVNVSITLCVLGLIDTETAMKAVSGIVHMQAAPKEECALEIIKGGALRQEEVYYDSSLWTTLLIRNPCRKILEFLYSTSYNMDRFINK

[7] = molecular target: T5, 17-beta-hydroxysteroid dehydrogenase type 2 (Homo sapiens); assay: Inhibition of human recombinant 17beta-HSD2 expressed in HEK293 cell lysate assessed as conversion of radiolabeled estrone to estradiol at 40 uM; format: cell-free; parameters: scale not given: the % may be the effect or the level left
[8] = molecular target: T7, 17-beta-hydroxysteroid dehydrogenase type 2 (Homo sapiens, UniProt P37059); assay: Inhibition of human recombinant 17beta-HSD2 expressed in HEK293 cell lysate assessed as conversion of radiolabeled estrone to estradiol; format: cell-free
T7 sequence (P37059 whole entry): T5 sequence (whole entry)

[9] = molecular target: T6, 11-beta-hydroxysteroid dehydrogenase 1; assay: Inhibition of human recombinant 11beta-HSD1 expressed in HEK293 cell lysate assessed as conversion of radiolabeled estrone to estradiol; format: cell-free
Target sequence in this assay (P28845 whole entry): as the sequence (P28845 whole entry, looked up) above

SMILES	Activity [1]	Activity [2]	IC50 [3]	Activity [4]	Activity [5]	Activity [6]	Activity [7]	IC50 [8]	IC50 [9]	Ki [3]
COc1c2c(cc3c1C1Oc4c(ccc(O)c4CC=C(C)C)C1CO3)OC(C)(C)C=C2 (stereo not drawn)	55%	54%	19 µM	inactive	86%	96%	–	–	–	–
O=S(=O)(Nc1ccccc1)c1ccc2c(c1)Cc1cc(S(=O)(=O)Nc3ccccc3)ccc1-2	80%	75%	–	inactive	76%	56%	–	–	–	–
O=c1cc(-c2ccc(O)cc2)oc2cc(O)cc(O)c12 [APIGENIN]	–	10%	0.71 µM	–	–	–	25.2%	> 20 µM	–	–
O=S1OCC2C(CO1)C1(Cl)C(Cl)=C(Cl)C2(Cl)C1(Cl)Cl (stereo not drawn) [ENDOSULFAN]	–	25%	48.2 µM	–	–	–	51.1%	–	–	–
O=c1cc(-c2ccccc2)oc2cc(O)cc(O)c12	–	34%	–	–	–	–	32.8%	–	–	–
O=C1CC(c2ccccc2O)Oc2ccccc21 (stereo not drawn)	–	95%	–	–	–	–	50.7%	–	–	–
CCOP(=O)(Nc1ccc2c(c1)Cc1c-2cc(Cl)c(NC(C)=O)c1Cl)OCC	86%	90%	–	84%	79%	87%	–	–	–	–
C[C@]12CC[C@@H]3c4ccc(OC5CCCCO5)cc4CC[C@H]3[C@@H]1CC[C@@H]2O (stereo partly drawn)	57%	74%	–	inactive	90%	365%	–	–	20 µM	–
CC1(C)[C@@H](O)CC[C@]2(C)[C@H]3C(=O)C=C4[C@@H]5C[C@@](C)(C(=O)O)CC[C@]5(C)CC[C@@]4(C)[C@]3(C)CC[C@@H]12	–	53%	–	–	–	–	24.5%	–	–	–
O=c1c(O)c(-c2ccc(O)c(O)c2)oc2cc(O)cc(O)c12 [QUERCETIN]	–	65%	–	–	–	–	6.07%	1.54 µM	–	–
O=c1c(-c2ccc(O)cc2)coc2cc(O)cc(O)c12 [GENISTEIN]	–	17%	2.21 µM	–	–	–	15.7%	–	–	–
O=C1CC(c2ccccc2)Oc2ccc(O)cc21 (stereo not drawn)	–	102%	–	–	–	–	42.5%	–	–	–
CCOc1cc(/C=N/NC(N)=O)c(Br)c(Br)c1OCC(=O)Nc1ccc(C)cc1	96%	16%	5.7 µM	inactive	76%	70%	–	–	> 50 µM	–
O=C1CC(c2ccc(O)cc2)Oc2ccccc21 (stereo not drawn)	–	99%	–	–	–	–	63.6%	–	–	–
O=c1c(-c2ccc(O)cc2)coc2cc(O)ccc12	–	35%	–	–	–	–	58.3%	–	–	–
O=C1CC(c2ccccc2)Oc2ccccc21 (stereo not drawn)	–	110%	–	–	–	–	70.7%	–	–	–
Cc1ccc(S(=O)(=O)N/N=C2\C=C[C@H]3[C@@H]4CC=C5C[C@@H](O)CC[C@]5(C)[C@H]4CC[C@]23C)cc1	69%	63%	47 µM	45%	97%	9%	–	–	3.8 µM	–

SMILES	Activity [1]	Activity [2]	IC50 [3]	Activity [4]	Activity [5]	Activity [6]	Activity [7]	IC50 [8]	IC50 [9]	Ki [3]
COc1ccc(-c2coc3cc(O)cc(O)c3c2=O)cc1 [BIOCHANIN]	–	45%	–	–	–	–	10.1%	9.9 µM	–	–
Cc1c(/C=N/N=C2\CC[C@H]3[C@@H]4CCc5cc(O)ccc5[C@H]4CC[C@]23C)cnn1C	75%	34%	33 µM	inactive	63%	81%	–	–	–	–
COC(C(=O)Nc1ccc(-c2ccc(NC(=O)C(OC)c3ccccc3)c(C)c2)cc1C)c1ccccc1 (stereo not drawn)	96%	84%	–	inactive	59%	110%	–	–	–	–
CCCCN(C)C(=O)CCCCCS[C@@H]1C[C@@H]2[C@H](CC[C@]3(C)[C@@H](O)CC[C@@H]23)c2ccc(O)cc21	–	–	0.17 µM	–	–	–	–	–	–	–
O=c1c(O)c(-c2ccc(O)cc2)oc2cc(O)cc(O)c12 [KAEMPFEROL]	–	13%	1.05 µM	–	–	–	4.83%	0.36 µM	–	–
Cc1cc2c(C(C)C)c(O)c(O)c(C=O)c2c(O)c1-c1c(C)cc2c(C(C)C)c(O)c(O)c(C=O)c2c1O	–	60%	–	–	–	–	64.8%	–	–	–
Cc1cc(OCCOc2ccc(N)cc2)ccc1N1C(N)=NC(N)=NC1(C)C	99%	84%	–	inactive	59%	99%	–	–	–	–
CCCCC(=O)Nc1sc2c(c1C(=O)OCC)CCC(/C=N/O)=C2Cl	89%	76%	–	inactive	48%	106%	–	–	–	–
Cc1cc(/C=N/NC(=O)C(O)(c2ccccc2)c2ccccc2)c(C)n1-c1ccc(O)cc1	76%	73%	–	inactive	113%	90%	–	–	–	–
CCOc1cc(CNC2C(C)=NN=C2S)cc(Br)c1OCC(=O)NC1CCCCC1 (stereo not drawn)	19%	70%	–	inactive	105%	16%	–	–	6.2 µM	–
COc1ccc([C@@H]2CC(=O)c3c(O)cc(O)cc3O2)cc1O	–	44%	–	–	–	–	36.4%	–	–	–
C[C@]12CC[C@@H]3c4ccc(O)cc4CC[C@H]3[C@@H]1C[C@H](CCCCCCCCC(=O)OC[C@H]1O[C@@H](n3cnc4c(N)ncnc43)[C@H](O)[C@@H]1O)[C@@H]2O	–	–	–	–	–	–	–	–	–	0.003 µM
Cc1cc(-c2ccc(NS(=O)(=O)c3ccccc3)c(C)c2)ccc1NS(=O)(=O)c1ccccc1	92%	64%	–	inactive	56%	101%	–	–	–	–
CCOc1cc(/C=N/NC(=O)c2ccccn2)c(Br)c(Br)c1O	95%	88%	–	inactive	55%	68%	–	–	–	–
O=C1C[C@@H](c2ccc(O)cc2)Oc2cc(O)cc(O)c21 [NARINGENIN]	–	17.2%	4.96 µM	–	–	–	12.6%	14.4 µM	–	–
O=c1cc(-c2ccccc2)oc2ccccc12	–	94%	–	–	–	–	63.9%	–	–	–
O=c1cc(-c2ccccc2)oc2cc(O)ccc12 [7-HYDROXYFLAVONE]	–	16%	5.25 µM	–	–	–	23.1%	> 20 µM	–	–
